Consider 14 compounds from PubChem BioAssay.

Test [1] in a line: inhibitors of TNFa-induced NFkB p65 translocation, primary screen, imaging, HUVEC, MLSMR starter and 10KST1 sets (AID 438;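 active = inhibition above 20% together with a positive visual image hit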;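 also: compound added about 3h40 before a 20 min TNFalpha stimulation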;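 as to inhibition: signal is the nuclear over cytoplasmic p65 intensity ratio per well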). The settings on record: HUVEC TNFa-induced p65 nuclear translocation; cell count: measured here: nuclei count (cytotoxicity indicator), at 2.08 µM; inhibition: at 2 µM, stronger effect = higher value, 0% TNFa-plus-vehicle, 100% no-TNFa wells.
The nature of test [2]: inhibitors of mutant huntingtin aggregation, primary screen, imaging, exon1htt(103Q)mCFP cells, high-content imaging (AID 483;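 active = visual image review flags a hit and inhibition of aggregation exceeds 20%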;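 also: compound exposure lasted 3 days before fixation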;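 as to nuclei count: percent of the per-plate median nuclei count of sample wells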). The settings on record: exon1htt(103Q)mCFP cell line, aggregate imaging, at 2 µM; inhibition of aggregation: stronger effect = higher value; nuclei count: measured here: cell count, toxicity.
Test [3] is described as follows: inhibitors of E-selectin induction by TNFa, primary screen, imaging, HUVEC, immunofluorescence, MLSMR starter and 10KST1 sets (AID 487;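 active = visually confirmed hit in the image check and inhibition above 20%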;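 as to inhibition: signal is fraction of cell area covered by stained E-selectin grains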;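 as to nuclei count: 100% = median nuclei count of all wells on the same plate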). Conditions: HUVEC TNFalpha-induced E-selectin immunofluorescence imaging, at 2 µM; inhibition: stronger effect = higher value; nuclei count: measured here: cell number, toxicity.
For test [4], the target named is Voltage-gated potassium channel subunit beta-2 (Rattus norvegicus) (UniProt P62483). The test is described as follows: KvBeta enzyme negative modulators, primary screen, biochemical, NADPH fluorescence (AID 622;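 active = fluorescence slope higher than the sample average by over 3 SD, cut at about -0.22 in these data, passing the limit was not always enough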;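 also: slope of raw intensity against log time taken from 70 to 1610 s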). The settings on record: recombinant KvBeta, 4-cyanobenzaldehyde reduction, at 10 µM, stronger effect = higher value.
Test [5] has the same target. The test is described as follows: KvBeta positive modulators, primary screen, biochemical, NADPH fluorescence (AID 623;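 active = NADPH fluorescence slope more negative than the mean of all samples by about 3 SD, 99.7% confidence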;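 also: fluorescence intensity change per second fitted from 20 to 320 s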). The settings on record: Recombinant KvBeta, NADPH fluorescence decrease slope, 10 min; at 10 µM; stronger effect = lower value.
Test [6] deals with Muscarinic acetylcholine receptor M4 (Homo sapiens) (UniProt P08173). The test is described as follows: compounds altering M4/GIRK thallium flux, either direction, primary screen, M4 allosteric agonist project, cell-based, HEK293 M4/GIRK, BTC-AM (AID 625;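 active = fluorescence slope after compound addition differing from the mean of all tested samples at 99.7% confidence, mostly higher but some lower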;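 also: thallium influx through GIRK channels coupled to M4 in HEK293 cells with BTC-AM dye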). Conditions: at 10 µM, actives lie on both sides. In a few lines: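 System: HEK293 cells with M4 receptor and GIRK channels | Incubation: Cells overnight at 37 °C, BTC-AM loading 1 h, reads 2 min total | Technique: Kinetic BTC-AM fluorescence sampled at 1 Hz, 10 s pre-addition baseline | Measure: Post-addition slope, 15–24 s, of baseline-normalized fluorescence | Control set: Carbachol positive, DMSO negative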

Test [7] is described as follows: inhibitors of Sendai virus-induced IRF3 signaling, primary screen, TLR/RLR signaling modifier project, cell-based, Sendai virus stimulus, luciferase, 10K MLSCN set (AID 602276).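 Also: firefly luciferase from ISG56 promoter only with Renilla not read in this screen; 0% = Sendai virus plus DMSO and 100% = medium plus DMSO without virus.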 Conditions: HEK293 RL24 IRF3 luciferase reporter, at 10 µM, stronger effect = higher value. A general note: A reporter such as luciferase makes a cellular process visible.
A short description of test [8]: inhibitors of poly I:C-induced TLR3 signaling, primary screen, cell-based, poly I:C stimulus, luciferase, 10K MLSCN set (AID 602277;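 active = inhibition of the reporter signal at or above 50%; inactive = inhibition below 50%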). The settings on record: HEK293-TLR3 RL24 IRF3 luciferase reporter, at 10 µM, stronger effect = higher value.

The source made the active and inactive calls.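 The calls were made as follows, unless noted: active = inhibition at or above 50% at 10 µM; inactive = inhibition below 50%.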

Voltage-gated potassium channel subunit beta-2 (Rattus norvegicus), sequence (P62483 whole entry, looked up): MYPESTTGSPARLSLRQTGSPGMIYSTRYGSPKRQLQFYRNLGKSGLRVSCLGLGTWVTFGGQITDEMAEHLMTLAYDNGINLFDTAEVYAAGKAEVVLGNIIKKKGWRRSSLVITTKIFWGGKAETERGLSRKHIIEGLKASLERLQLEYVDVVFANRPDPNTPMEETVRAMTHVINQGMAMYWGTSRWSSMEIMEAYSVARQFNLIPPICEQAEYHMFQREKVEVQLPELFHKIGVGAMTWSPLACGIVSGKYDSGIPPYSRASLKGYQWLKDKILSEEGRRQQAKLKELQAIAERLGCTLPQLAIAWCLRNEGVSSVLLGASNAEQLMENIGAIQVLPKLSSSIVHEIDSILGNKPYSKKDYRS
Muscarinic acetylcholine receptor M4 (Homo sapiens), sequence (P08173 whole entry, looked up): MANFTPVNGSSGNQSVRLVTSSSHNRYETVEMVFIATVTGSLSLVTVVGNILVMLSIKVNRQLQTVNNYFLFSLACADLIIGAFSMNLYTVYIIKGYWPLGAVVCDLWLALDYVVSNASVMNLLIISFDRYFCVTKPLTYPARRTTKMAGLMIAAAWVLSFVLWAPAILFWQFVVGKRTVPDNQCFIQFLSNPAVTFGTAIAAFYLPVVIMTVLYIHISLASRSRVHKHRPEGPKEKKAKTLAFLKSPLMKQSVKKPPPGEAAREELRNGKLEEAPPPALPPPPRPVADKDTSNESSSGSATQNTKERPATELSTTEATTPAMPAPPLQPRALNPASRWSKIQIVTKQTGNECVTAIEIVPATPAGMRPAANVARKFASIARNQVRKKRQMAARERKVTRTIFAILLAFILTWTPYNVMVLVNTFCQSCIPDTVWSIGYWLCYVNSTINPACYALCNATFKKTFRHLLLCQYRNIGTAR

A word on the inhibition: it is the change of the read-out against control, counted positive when it falls. For the compound `Cc1ccc2c(c1)c1c(n2CC(O)Cn2c(C)nc3ccccc32)/C(=N\O)CCC1` (centres undefined), the cell count in test [1] worked out at 459. Also, the inhibition was 2.7% (inactive) in test [1], -15.9% (inactive) in test [3], 7.68% (inactive) in test [7] and -1.8% (inactive) in test [8]. The inhibition of aggregation in test [2] was -25.1% (inactive). The figures for the nuclei count in test [2] and in test [3] were 14.1% and 103%, respectively. Moreover, the fluorescence slope is -0.433 (inactive) in test [4] and 0.00656 (inactive) in test [6]. In addition, the NADPH fluorescence slope in test [5] was 9.2e-05 (inactive).

As to `CCOc1ncccc1C(=O)Nc1ccc2c(C)cc(=O)oc2c1`, the cell count in test [1] came out at 585. For the same compound, the inhibition in test [1] is 5.8% (inactive); in test [3] it was -26.9% (inactive); in test [7], 10.1% (inactive); in test [8], 4.34% (inactive). Moreover, the inhibition of aggregation in test [2] is 10% (inactive). Also, the nuclei count is 92.5% in test [2] and 96.9% in test [3]. Besides, the fluorescence slope was -0.535 (inactive) in test [4] and 0.00712 (inactive) in test [6]. The NADPH fluorescence slope in test [5] was -3.1e-05 (inactive).

`CCOc1cc2[nH]c(=O)n(CCCCC(=O)N3CCCCCC3)c(=O)c2cc1OCC`: the cell count in test [1] stood at 218. Besides, the inhibition in test [1] was 2.2% (inactive); in test [3] it was 14.4% (inactive); in test [7] it was 14.3% (inactive); in test [8] it was 18.4% (inactive). For the same compound, the inhibition of aggregation in test [2] is 4.8% (inactive). Also, the results for the nuclei count in test [2] and in test [3] were 86.8% and 89.8%, respectively. Further, the fluorescence slope is -0.437 (inactive) in test [4] and 0.00663 (inactive) in test [6]. Also, the NADPH fluorescence slope in test [5] was -0.00041 (inactive).

Turning to `COCCn1nnnc1C(c1cc2cc(C)cc(C)c2[nH]c1=O)N1CCN(c2ccccc2F)CC1` (centres undefined), the cell count in test [1] amounted to 660. The inhibition in test [1] was 10.1% (inactive); in test [3] it was 13.5% (inactive); in test [7], 16.8% (inactive); in test [8], 29.8% (inactive). Moreover, the inhibition of aggregation in test [2] is -11% (inactive). The nuclei count in test [2] is 80.7%; in test [3], 130%. Moreover, the fluorescence slope in test [4] is -0.413 (inactive); in test [6] it was 0.00818 (inactive). The NADPH fluorescence slope in test [5] is 0.000111 (inactive).

Regarding `Brc1ccc(-c2cn3cccnc3n2)cc1`, the cell count in test [1] is 514. Also, the inhibition in test [1] is 3.4% (inactive); in test [3], -4.5% (inactive); in test [7] it was -47.6% (inactive); in test [8], -89.9% (inactive). Besides, the inhibition of aggregation in test [2] is -8.8% (inactive). Further, the nuclei count worked out at 121% in test [2] and 110% in test [3]. For the same compound, the fluorescence slope was -0.138 (active) in test [4] and 0.00424 (inactive) in test [6]. For the same compound, in test [5], the NADPH fluorescence slope was 7.5e-06 (inactive).

Consider `COc1ccc2c(C(=O)CN(C)C3CCCCC3)c[nH]c2c1`, for which the cell count in test [1] was found to be 533. The inhibition in test [1] is -0.9% (inactive); in test [3] it was -20.8% (inactive); in test [7], 20.8% (inactive); in test [8], 39.7% (inactive). In test [2], the inhibition of aggregation is -4.4% (inactive). Moreover, the results for the nuclei count in test [2] and in test [3] were 82.5% and 96.7%, respectively. Also, the fluorescence slope in test [4] is -0.561 (inactive); in test [6] it was 0.0054 (inactive). Further, in test [5], the NADPH fluorescence slope is -2.1e-05 (inactive).

Take `CSc1nnc2c3ccccc3n(Cc3ccccc3)c2n1`: in test [1], the cell count came to 295. Besides, the inhibition was -0.5% (inactive) in test [1], 30.6% (inactive) in test [3], 19.7% (inactive) in test [7] and 17% (inactive) in test [8]. In test [2], the inhibition of aggregation is 3.5% (inactive). For the same compound, the results for the nuclei count in test [2] and in test [3] were 92.5% and 86.1%, respectively. Further, the fluorescence slope in test [4] is -0.45 (inactive); in test [6], 0.00511 (inactive). In test [5], the NADPH fluorescence slope is -4.8e-05 (inactive).

Consider `CC(=O)Nc1ccc(Oc2cc(C#N)c(C#N)cc2N2CCCCCC2)cc1`, for which the cell count in test [1] was determined as 305. Further, the inhibition in test [1] is -7.7% (inactive); in test [3], -62.5% (inactive); in test [7] it was 13.8% (inactive); in test [8] it was 21.8% (inactive). For the same compound, in test [2], the inhibition of aggregation is -9.6% (inactive). Also, the nuclei count in test [2] came to 91.5%; in test [3], 127%. The fluorescence slope was -0.377 (inactive) in test [4] and 0.00486 (inactive) in test [6]. In test [5], the NADPH fluorescence slope was 2.3e-05 (inactive).

With `O=C(NCc1ccc(F)cc1)c1cc(-c2ccco2)on1`, in test [1], the cell count was found to be 330. Further, the inhibition in test [1] is -17.6% (inactive); in test [3] it was 29.3% (inactive); in test [7] it was -17.1% (inactive); in test [8], -42.6% (inactive). For the same compound, the inhibition of aggregation in test [2] is 18.1% (inactive). In addition, the nuclei count in test [2] was found to be 92%; in test [3], 102%. Besides, the fluorescence slope is -0.46 (inactive) in test [4] and 0.00521 (inactive) in test [6]. In addition, the NADPH fluorescence slope in test [5] was -5.1e-05 (inactive).

`COc1cccc(Oc2ccc(N)cc2)c1`: the cell count in test [1] was 716. Besides, the inhibition in test [1] was -0.6% (inactive); in test [3] it was -54.1% (inactive); in test [7], -0.294% (inactive); in test [8] it was -6.53% (inactive). For the same compound, the inhibition of aggregation in test [2] was 20.3% (inactive). Also, the nuclei count in test [2] worked out at 102%; in test [3], 97.5%. The fluorescence slope in test [4] is -0.44 (inactive); in test [6], 0.00432 (inactive). Also, the NADPH fluorescence slope in test [5] was -0.000235 (active).

Regarding `Brc1ccc(C2=Nn3c(nnc3-c3ccncc3)SC2)cc1`, the cell count in test [1] was 369. Also, the inhibition in test [1] is 2.2% (inactive); in test [3], -12.7% (inactive); in test [7], 13.7% (inactive); in test [8] it was 0.85% (inactive). Also, the inhibition of aggregation in test [2] was -12.9% (inactive). Besides, the nuclei count in test [2] amounted to 123%; in test [3] it was 117%. Further, the results for the fluorescence slope in test [4] and in test [6] were -0.544 (inactive) and 0.00451 (inactive), respectively. Further, the NADPH fluorescence slope in test [5] is 3.4e-05 (inactive).

Consider `Cn1c(=O)c2c(nc(SCC(=O)O)n2Cc2cccc(C(F)(F)F)c2)n(C)c1=O`, for which, in test [1], the cell count was determined as 204. The inhibition in test [1] is -0.8% (inactive); in test [3], 9.2% (inactive); in test [7] it was 15.4% (inactive); in test [8], 13.8% (inactive). Besides, in test [2], the inhibition of aggregation was -19.7% (inactive). Moreover, the figures for the nuclei count in test [2] and in test [3] were 77.2% and 74.6%, respectively. For the same compound, the results for the fluorescence slope in test [4] and in test [6] were -0.531 (inactive) and 0.0052 (inactive), respectively. In test [5], the NADPH fluorescence slope is 6.2e-06 (inactive).

`CC(C)(C)n1nc2c(c1NC(=O)COc1ccc(Cl)cc1)CSC2`: the cell count in test [1] amounted to 643. For the same compound, the inhibition in test [1] is 3.8% (inactive); in test [3] it was 30.9% (inactive); in test [7], 18% (inactive); in test [8], 25.3% (inactive). Further, in test [2], the inhibition of aggregation was 13.9% (inactive). For the same compound, the values for the nuclei count in test [2] and in test [3] were 93.1% and 95.3%, respectively. The fluorescence slope was -0.467 (inactive) in test [4] and 0.00791 (inactive) in test [6]. The NADPH fluorescence slope in test [5] was -3.3e-06 (inactive).

As for `COc1cccc2c(=O)c3c(cnn3C)n(C)c12`, in test [1], the cell count is 279. Moreover, the inhibition in test [1] was 16.3% (inactive); in test [3], -37.2% (inactive); in test [7] it was -10.8% (inactive); in test [8] it was -29.4% (inactive). Also, the inhibition of aggregation in test [2] was -31.5% (inactive). For the same compound, the nuclei count was 52.8% in test [2] and 111% in test [3]. The figures for the fluorescence slope in test [4] and in test [6] were -0.412 (inactive) and 0.00385 (inactive), respectively. Moreover, the NADPH fluorescence slope in test [5] is 3.1e-05 (inactive).
